Many of the other results were omitted from the sample, so hits are more common in it than they were.
PostGolgi ctrl: yeast control strain growth, post-Golgi counter-screen; inhibition, % at 10 µM; actives 5% (n = 98,000); efflux-deficient yeast background strain, growth absorbance A615, 16 h
PostGolgi yeast: growth inhibition of a yeast mutant, post-Golgi transport screen; post-Golgi transport phenotypic cell assay; inhibition, % at 10 µM; actives 0.9% (n = 98,000); AID 739;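 also: yeast cells grown in 1536-well plates; yeast grown about 18 h at 30C before absorbance read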
Yeast growth inh: reduces growth of yeast BB579 in restrictive medium; S. cerevisiae BB579 growth, OD615, 48 h; inhibition, % at 10 µM; actives 0.51% (n = 140,000); AID 804;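 active = inhibition above a set limit, 3 SD over the mean compound inhibition, cut at about 44% in these data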
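Test system: DeaD yeast strain BB579 / Buffer or medium: restrictive glucose-based CSMM-D medium / Doses: single 10 µM dose / Schedule: 4 h cell preincubation, 48 h compound exposure, 30 °C humidified / Technique: culture absorbance at 615 nm / Controls: amphotericin B positive control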
Yeast lifespan up: extends the lifespan of yeast | S. cerevisiae growth with nicotinamide, OD615; deaD strain in restrictive glucose medium | actives 0.68% (n = 130,000) | inhibition of the nicotinamide effect, % at 10 µM;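 active = inhibition above a set limit, placed 3 SD over the median of all compounds, cut at about 26% in these data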;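 also: 0% = nicotinamide-treated wells and 100% = cells grown without nicotinamide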
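Assay system: engineered S. cerevisiae DeaD replicative-lifespan strain, galactose-grown log-phase cells; Buffer or medium: CSMM-D glucose medium, restrictive; Probe or stimulus: nicotinamide 1.5 mM; Compound: single dose 10 µM compound, 0.25% DMSO; Schedule: 4 h preincubation then 48 h treatment at 30 °C; Technique: OD615 measurement.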
Active calls of the source: *; . = no result given. Rule as the data show it, unless noted: active = inhibition above about 30%; inactive = the rest.

SMILES | PostGolgi ctrl | PostGolgi yeast | Yeast growth inh | Yeast lifespan up
CSc1ccccc1OC1CCN(Cc2ccccc2)CC1 | . | . | -20.2 | 1.8
CCCc1cc(C(=O)NC2CCCC2)no1 | 9.0 | 6.2 | -1.3 | -9.1
O=c1c2ccccc2nc(SCc2nc3ccccc3s2)n1CCCO | . | . | -39.4 | -4.1
Cc1nn(-c2ccccc2)c(C)c1/C=N/NC(=O)c1cc(-c2ccc(Cl)s2)[nH]n1 | 46.4* | 53.6* | -38.6 | -20.9
O=c1c(-c2nc3ccccc3o2)c2oc3ccccc3n2c2ccccc12 | 21.2 | -3.1 | 8.9 | -14.9
CCCCOc1cccc(OCC(=O)Nc2nc3ccccc3[nH]2)c1 | . | . | -40.0 | -1.9
COC(=O)c1ccc(C(c2c(N)n(CC(C)C)c(=O)[nH]c2=O)N2CCN(c3ccccc3)CC2)cc1 (centres undefined) | 35.0* | -16.6 | -26.9 | -3.2
CC(=O)Nc1nc(C=C(Cl)Cl)cs1 | 32.8* | 10.1 | -23.9 | -12.7
C=CCc1cccc2cc(C(=O)N(CC)CC)c(=O)oc12 | 0.6 | -15.2 | -28.8 | -0.7
CCOC(=O)N1CCN(c2c(F)cc3[nH]c(=S)[nH]c3c2Br)CC1 | 33.1* | 0.6 | -15.2 | -10.2
Cc1ccc(Cn2ccc(=O)c(OCc3c(Cl)cccc3Cl)c2C)cc1 | 47.8* | 4.3 | -15.6 | -16.7
COc1ccccc1-c1c(C)oc2cc(OC(=O)c3ccco3)ccc2c1=O | -0.6 | -3.5 | -20.6 | 32.1*
COc1ccc(-c2cc(-c3cc(OC)ccc3O)[nH]n2)cc1 | 27.5 | -2.4 | -18.1 | -14.2
CCCn1c(=O)c(C(=O)NNS(=O)(=O)c2ccc(Cl)cc2)c(O)c2ccccc21 | . | . | -15.3 | 27.1*
COc1cccc(OC)c1-c1nn2c(-c3ccccc3Cl)nnc2s1 | 37.7* | -3.4 | -63.9 | -21.3
O=C(Cn1cncc1-c1ccc([N+](=O)[O-])cc1)Nc1ccccc1F | . | . | -18.5 | 7.9
CCOC(=O)c1ccc(NC(=O)c2cn(CCC#N)nc2-c2ccc3c(c2)OCCO3)cc1 | . | . | -30.4 | 9.7
CN(Cc1ccccc1)Cc1nc2c(c(=O)n(C)c(=O)n2C)n1CCCc1ccccc1 | 51.6* | 4.1 | -64.5 | -0.3
O=C(/C=C/c1ccccc1)c1ccccc1 | . | . | -23.2 | -2.3
Cc1ccc(/C(N)=N/OC(=O)c2cc(-c3ccccc3)nc3ccccc23)cc1 | 30.7* | 21.8 | -42.3 | -4.4
COc1ccc(/C=N/N=C2\SC(CC(=O)O)C(=O)N2c2ccccc2)c(OC)c1 (centres undefined) | . | . | -24.8 | -0.3
CCOC(=O)c1cnc2ccc(OCC)cc2c1NCc1ccccc1 | . | . | -5.7 | -7.4
Cc1ccc(S(=O)(=O)O/N=C2\CCCc3ccccc32)cc1 | 0.5 | 16.6 | -11.9 | -3.9
CC1=C(C(=O)OC(C)C)C(c2ccccn2)n2ncnc2N1 (centres undefined) | 33.4* | -1.2 | 21.6 | -7.8
O=C(/C=C/c1ccc2c(c1)OCO2)NCCSCc1c(Cl)cccc1Cl | . | . | -17.1 | -8.8
SMILES | PostGolgi ctrl | PostGolgi yeast | Yeast growth inh | Yeast lifespan up
COc1cc2c(cc1OC)C1(NCC2)C(=O)Nc2ccccc21 (centres undefined) | 47.7* | 0.3 | -94.1 | -1.2
Fc1ccccc1COc1ccc(Br)cc1CNCc1ccncc1 | 96.6* | 99.5* | -39.2 | -12.6
CCNc1nc(NCC)n2c(SC(C(=O)Nc3cc(C)ccc3OC)c3ccccc3)nnc2n1 (centres undefined) | . | . | -33.0 | -5.2
COc1ccc(-c2nnc3sc(COc4ccccc4)nn23)cc1 | 20.4 | 3.9 | -43.3 | -3.1
OC(CC1CC12c1ccccc1-c1ncccc12)(c1ccccc1)c1ccccc1 (centres undefined) | 45.0* | -0.5 | -71.3 | 2.4
COc1cc(-c2nn3c(-c4ccccc4)nnc3s2)cc(OC)c1OC | 33.2* | -3.5 | -18.1 | -9.9
ClC(Cl)(c1nnnn1-c1ccccc1)c1nnnn1-c1ccccc1 | . | . | -41.3 | 50.4*
CNS(=O)(=O)c1cccc(C(=O)Nc2cccnc2)c1 | 34.0* | -3.0 | 32.3 | -1.9
CNC(=O)c1ccsc1NC(=O)c1ccc(Cl)s1 | 23.9 | -1.8 | -50.4 | -12.4
COc1ccc(S(=O)(=O)N2CCN(Cc3ccc(Cl)cc3)CC2)cc1 | 22.7 | 3.4 | -58.0 | 14.0
c1cc2ccc3ccc(-n4cnnn4)c4ccc(c1)c2c34 | 30.5* | -7.4 | 7.0 | -26.6
O=C(Nc1cccc(Cl)c1)c1ccc2c(=O)n3c(nc2c1)CCCCC3 | 21.9 | 7.1 | -39.3 | 59.2*
CC1(C)CC(=O)C2=C(C1)OC(N)=C(C#N)C21C(=O)N2CCCc3cccc1c32 (centres undefined) | 33.9* | -6.0 | -46.9 | -6.5
CCCCNc1ncnc2c1cnn2-c1ccccc1 | 14.6 | 5.2 | -12.0 | -20.5
O=C(OCC(=O)N1CCN(C(=O)c2ccco2)CC1)c1ccccc1OCc1ccc(Cl)cc1 | 41.9* | 6.6 | -41.6 | -14.2
COc1ccc(Cl)cc1S(=O)(=O)N1CCN(Cc2ccc3c(c2)OCO3)CC1 | 14.8 | -4.4 | -18.1 | 1.1
O=S(=O)(Nc1nc2ccccc2s1)c1ccc(Br)s1 | 33.0* | -0.9 | -58.5 | -1.2
O=C(COc1ccc2c(c1)CCC2)NCc1ccc(Cl)cc1 | . | . | -21.9 | -3.2
CC1=[N+]([O-])C(C)(C)C(c2ccc(Br)cc2)=[N+]1[O-] | . | . | 11.9 | 0.9
O=c1cc(O)c2sc3nc(-c4ccccc4)cc(C(F)(F)F)c3c2[nH]1 | . | . | 0.5 | -4.8
CN(C)c1cccc2c(S(=O)(=O)Nc3ccccn3)cccc12 | 35.9* | -23.6 | 5.4 | -7.3
COc1ccc(Cl)cc1NC(=O)C(C)N(C)Cc1cccc(Cl)c1Cl (centres undefined) | . | . | -18.8 | -2.2
COc1ccc(C2SCC(=O)N2CC23CC4CC(CC(C4)C2)C3)cc1 (centres undefined) | 59.6* | 15.9 | -72.6 | -11.2
COc1ccc(NCc2ccc([N+](=O)[O-])s2)c(OC)c1 | . | . | 99.7* | -7.7
Clc1ccc(-n2ncc3c(NCc4ccccn4)ncnc32)cc1 | 31.8* | -3.1 | -3.8 | -6.0
SMILES | PostGolgi ctrl | PostGolgi yeast | Yeast growth inh | Yeast lifespan up
Cc1ncsc1CCOC(=O)c1cccnc1 | 7.3 | -2.1 | -88.4 | -0.7
O=c1[nH]c(SCc2cccc(F)c2)nc2c1CCCC2 | . | . | -32.8 | -1.5
COc1ccccc1NC(=O)COC(=O)c1cnccn1 | 1.7 | -1.3 | -44.3 | -14.8
CC(OC(=O)c1cccc(NS(C)(=O)=O)c1)C(=O)Nc1ccc(N2CCOCC2)cc1 (centres undefined) | -4.5 | -8.0 | -16.2 | -15.3
CCC1(C)Cc2ccccc2-c2nc(NCCO)n(-c3ccccc3)c(=O)c21 (centres undefined) | . | . | -6.3 | .
COc1ccc(N2Cc3cccc(C(=O)O)c3C2=O)cc1 | 4.2 | -5.4 | 9.2 | 28.5*
COc1ccc(/C=C/C(=O)c2ccccc2O)cc1 | . | . | -14.9 | -3.4
